Assay [1] is described as follows: Cytotoxicity against human MV522 cells after 48 hrs by trypan blue exclusion assay. Particulars: MV522, 48 h. The class given is functional, cell-based. In outline:
(§1)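 Human MV522 lung adenocarcinoma (target) and 8392 B-cell lymphoma/leukemia (nontarget) lines. Compounds were made as 1 mg/mL stocks in cell-culture-grade DMSO and diluted in sterile 10% DMSO/PBS just before addition. Cells were exposed continuously for 48 h, and controls received equal DMSO/PBS vehicle. Cell survival was scored at 48 h by trypan blue exclusion.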

Assay [2] is described as follows: Cytotoxicity against human 8392B cells after 48 hrs by trypan blue exclusion assay. Type of assay: cell-based. The method, boiled down:
as §1

A short description of assay [3]: Selectivity index, ratio of IC50 for human 8392B cells to IC50 for human MV522 cells. The class given is functional.
In another assay the test system is MV522. The assay can be described thus: In-vivo antitumor activity against human MV522 cells assessed as induction of tumor shrinkage in xenograft model at nontoxic dose. The class given is functional, cell-based. Background: In xenograft studies the graft and the host belong to different species.

Molecules are shown by their SMILES. Active and inactive are the calls of the source. The calls are words filed in the database; no cut-off is given here. A value given as a limit tells only on which side of the number the result lay.

`CC1=C(CCCOC(=O)NCCCl)C2=C(C)C3(CC3)[C@@](C)(O)C(=O)C2=C1`: the midpoint of inhibition in assay [1], the IC50, lay at 0.057 µM.
As for `CC1=C(CCCOC(=O)N2CCCCC2)C2=C(C)C3(CC3)[C@@](C)(O)C(=O)C2=C1`, the IC50 in assay [1] came out at 1.2 µM; in assay [2], 7.1 µM. For the same compound, in assay [3], the “Ratio IC50” value amounted to 6.
Take `CC1=C(CNC(=O)NCCCl)C2=C(C)C3(CC3)[C@@](C)(O)C(=O)C2=C1`: the IC50 in assay [2] was over 8.5 µM.
With `CC1=C(CCCNC(=O)NCCO)C2=C(C)C3(CC3)[C@@](C)(O)C(=O)C2=C1`, the IC50 in assay [1] was under 0.08 µM; in assay [2] it was over 2.8 µM. Further, the “Ratio IC50” value in assay [3] is over 35.
Compound `CC1=C(CCCNS(=O)(=O)c2ccc(C)cc2)C2=C(C)C3(CC3)[C@@](C)(O)C(=O)C2=C1` displayed an IC50 in assay [1] of 0.58 µM.
For the compound `CC1=C(CO)C2=C(C)C3(CC3)[C@@](C)(O)C(=O)C2=C1` [IROFULVEN], the IC50 in assay [1] was 0.17 µM; in assay [2] it was 0.076 µM.
With `CONC(=O)NCC1=C(C)C=C2C(=O)[C@](C)(O)C3(CC3)C(C)=C21`, the IC50 in assay [2] was over 9.4 µM.
With `CC1=C(CCCOC(=O)NCCO)C2=C(C)C3(CC3)[C@@](C)(O)C(=O)C2=C1`, the outcome in the assay with MV522 was Active.
For the compound `CC1=C(CCCNS(=O)(=O)NO)C2=C(C)C3(CC3)[C@@](C)(O)C(=O)C2=C1`, the figures for the IC50 in assay [1] and in assay [2] were 0.008 µM and 0.25 µM, respectively. In assay [3], the “Ratio IC50” value is 31.
`CC1=C(CCCNC(=O)NO)C2=C(C)C3(CC3)[C@@](C)(O)C(=O)C2=C1` showed an IC50 in assay [2] of over 9 µM.
For the compound `CC1=C(CCCNC(=O)N2CCC(N3CCCCC3)CC2)C2=C(C)C3(CC3)[C@@](C)(O)C(=O)C2=C1`, the IC50 in assay [2] worked out at 9 µM.
`CC1=C(CCCOC(=O)N2CCOCC2)C2=C(C)C3(CC3)[C@@](C)(O)C(=O)C2=C1`: in assay [2], half-maximal inhibition (IC50) was put at 62.2 µM.
`CC1=C(CNS(C)(=O)=O)C2=C(C)C3(CC3)[C@@](C)(O)C(=O)C2=C1` returned an IC50 in assay [2] of over 9.3 µM.
As to `CC1=C(CNC(=O)NCCO)C2=C(C)C3(CC3)[C@@](C)(O)C(=O)C2=C1`, the figures for the IC50 in assay [1] and in assay [2] were 0.19 µM and over 9 µM, respectively. Moreover, the “Ratio IC50” value in assay [3] was over 47.
For `CC1=C(CCCNS(C)(=O)=O)C2=C(C)C3(CC3)[C@@](C)(O)C(=O)C2=C1`, the outcome in the assay with MV522 was Active. The IC50 in assay [1] was found to be 0.28 µM; in assay [2] it was 42 µM. Further, in assay [3], the “Ratio IC50” value is listed as over 150.
For the compound `CC1=C(CNS(N)(=O)=O)C2=C(C)C3(CC3)[C@@](C)(O)C(=O)C2=C1`, the IC50 was 0.3 µM in assay [1] and over 9.3 µM in assay [2]. Further, the “Ratio IC50” value in assay [3] was over 31.
As for `CC1=C(CCCNS(N)(=O)=O)C2=C(C)C3(CC3)[C@@](C)(O)C(=O)C2=C1`, the outcome in the assay with MV522 was Active. Also, the IC50 in assay [1] worked out at 0.076 µM; in assay [2], 54 µM. Further, the “Ratio IC50” value in assay [3] is given as 710.
`CC1=C(CNC(=O)NO)C2=C(C)C3(CC3)[C@@](C)(O)C(=O)C2=C1`: the values for the concentration for half-maximal inhibition (IC50) in assay [1] and in assay [2] were 0.19 µM and 9.8 µM, respectively. Further, the “Ratio IC50” value in assay [3] is listed as over 51.

In general, IC50 refers to the point on the concentration scale where inhibition reaches its midpoint. Low readings indicate inhibition by little substance, high ones a need for much substance.

(Values after ChEMBL document CHEMBL1156819, “Structure-activity studies of urea, carbamate, and sulfonamide derivatives of acylfulvene” (J Med Chem, 2010).)
